High-throughput results as filed in PubChem.
Mdm2-MdmX inh: disrupts the human Mdm2-MdmX interaction; AID 485346; inhibition, % at 8 µM; 3% of 330,000 active; O15151+Q00987; SaOS-2 split-luciferase Mdm2/MdmX complementation, luminescence;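 active means inhibition of at least 50% at 8 µM in the primary screen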
Target sequence (O15151 whole entry, looked up): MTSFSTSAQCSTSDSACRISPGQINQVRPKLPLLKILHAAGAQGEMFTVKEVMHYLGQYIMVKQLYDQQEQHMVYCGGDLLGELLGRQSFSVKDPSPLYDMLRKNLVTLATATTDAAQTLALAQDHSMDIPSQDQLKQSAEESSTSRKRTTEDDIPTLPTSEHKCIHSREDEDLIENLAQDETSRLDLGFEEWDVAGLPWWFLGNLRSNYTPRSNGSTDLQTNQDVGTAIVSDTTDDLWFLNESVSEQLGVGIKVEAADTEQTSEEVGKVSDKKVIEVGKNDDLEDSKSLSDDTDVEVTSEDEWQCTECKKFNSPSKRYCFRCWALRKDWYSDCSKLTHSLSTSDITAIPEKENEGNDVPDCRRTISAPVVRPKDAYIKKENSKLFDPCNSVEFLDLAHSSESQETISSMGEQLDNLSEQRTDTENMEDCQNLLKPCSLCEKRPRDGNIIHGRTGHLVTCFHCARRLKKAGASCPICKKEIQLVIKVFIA
Target sequence (Q00987 whole entry, looked up): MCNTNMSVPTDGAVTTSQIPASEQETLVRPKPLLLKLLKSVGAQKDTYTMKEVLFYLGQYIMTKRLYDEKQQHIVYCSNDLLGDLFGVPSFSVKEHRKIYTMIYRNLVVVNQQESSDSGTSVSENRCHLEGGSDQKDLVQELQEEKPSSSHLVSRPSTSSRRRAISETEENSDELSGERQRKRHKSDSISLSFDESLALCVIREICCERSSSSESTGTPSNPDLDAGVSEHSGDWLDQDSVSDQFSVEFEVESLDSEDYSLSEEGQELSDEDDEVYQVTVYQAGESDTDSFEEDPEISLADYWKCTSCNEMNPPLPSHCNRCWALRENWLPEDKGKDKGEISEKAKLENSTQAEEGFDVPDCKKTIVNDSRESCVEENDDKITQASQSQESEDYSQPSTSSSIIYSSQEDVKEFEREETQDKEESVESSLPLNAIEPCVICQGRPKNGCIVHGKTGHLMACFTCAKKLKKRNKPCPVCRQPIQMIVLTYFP
T cruzi repl: T. cruzi replication inhibition | T. cruzi beta-gal in NIH3T3, luminescence, 90 h | inhibition, % (no concentration beside the values) | 1.4% of 300,000 active | AID 1885;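 active means mean inhibition across valid replicates above about 55%, limit read from the data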;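 further: signal also drops with host cell toxicity which is not excluded here; 0% = plate median of DMSO wells and 100% = zero luminescence signal; higher percent means less beta-gal luminescence so fewer parasites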
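System – NIH/3T3 host cells with β-galactosidase reporter T. cruzi · Doses – single 50 nL compound addition per well in DMSO · Reagent – 5000 T. cruzi trypomastigotes/well · Medium – Low-serum DMEM with 2% FBS · Timing – ≥90 h infection period, 3 h prior cell attachment · Evaluation – parasite load inhibition, % · Technique – GalScreen luminescence, 60 min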
UPR CHOP act: apoptotic UPR (CHOP) activation. CHO-CHOP luciferase reporter, luminescence; percent of tunicamycin response over DMSO baseline. activation, % at 10 µM. 0.34% of 330,000 active;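 active means at 10 µM dose, activation of 40% or more, normalized to positive control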;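 further: 100% = tunicamycin at 10 µg/mL and 0% = DMSO alone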
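Assay system: CHO-CHOP cells, stable luciferase reporter of PERK-eIF2a-CHOP signalling / Buffer or medium: F12 plus 10% serum / Compound dosing: one dose, 10 µM in 0.5% DMSO / Times: 6 h compound treatment, 37 °C / Technique: luciferase luminescence / Read-out: % reporter activation, DMSO baseline versus tunicamycin full activation / Benchmarks: tunicamycin and DMSO controls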
CSC inhib: cancer stem cell inhibition; cancer stem cell-like cells viability, luminescence; inhibition, % at 7.5 µM; 1.1% of 300,000 active; AID 2717; in the data active means inhibition above about 75%; tested in HMLE shEcad cells
Beta cell apopt: beta cell apoptosis inhibition. INS-1E cytokine-induced death, ATP luminescence, 48 h; percent of positive-control rescue, neutral wells zero. protection from apoptosis, % (concentration not given with the values). 0.8% of 300,000 active. AID 435005;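 active means Every replicate reaches about 75%, or at least half do and their mean reaches it too, limit read from the data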;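 further: 0% = cytokine-treated negative control wells and 100% = positive control rescue; higher means more ATP so stronger rescue from cytokine killing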
XBP1 UPR activ: activators of adaptive arm of unfolded protein response (XBP1); CHO-XBP1 luciferase reporter, IRE1-XBP1 UPR activation, luminescence; percent of tunicamycin response, DMSO as zero; activation, % at 20 µM; 0.33% of 330,000 active; AID 463104;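 active means versus positive control, 20 µM dose yields 30% or more activation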;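 further: 100% = tunicamycin at 10 µg/mL and 0% = DMSO only wells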
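assay system = CHO-XBP1 luciferase reporter cells | amount = 1000 cells/well | buffer or medium = F12 plus 10% FBS | compound dosing = single point, 20 µM final compound, 1% DMSO | incubation = 16-18 h cell attachment at 37 °C, then 6 h compound exposure | detection = Steady-Glo luminescence read | controls = tunicamycin 10 µg/mL and vehicle-only wells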
Mdm2-MdmX conf: human Mdm2/MdmX binding inhibition, confirmed. shares compounds with Mdm2-MdmX inh. luminescent assay. inhibition, % at 8 µM. 55% of 10,000 active; in the data active means inhibition above about 40%
FLuc counter: counter-screen for Mdm2/MdmX inhibitors: full-length luciferase; SaOS-2 full-length luciferase counterscreen, luminescence; AID 504607; inhibition, % at 8 µM; 77% of 6,200 active; shares compounds with Mdm2-MdmX inh;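 active means mean inhibition at 8 µM reaching about 37%, which flags the compound as non-specific, limit read from the data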;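 further: p53-null SaOS-2 cells with luciferase driven by a doxycycline-inducible promoter; compound on cells about two nights before reading with doxycycline added after day one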
* = called active by the depositor. The list is not random: actives were taken first. Their share in the collection is about 5%.

How did C(=N\Nc1ncnc2sc3c(c12)CCC3)/c1cccs1 do in these assays?
Mdm2-MdmX inh: 58.1*; T cruzi repl: 41.1; UPR CHOP act: -0.5; CSC inhib: 94.3*; Beta cell apopt: 95.8*; XBP1 UPR activ: 6.0; Mdm2-MdmX conf: 50.0*; FLuc counter: 19.1

How did COc1ccc(OCC(=O)Nc2ccccc2N2CCN(C)CC2)cc1 do in these assays?
Mdm2-MdmX inh: 0.8; T cruzi repl: 6.8; UPR CHOP act: 0.8; CSC inhib: 1.4; Beta cell apopt: -2.7; XBP1 UPR activ: 0.2

How did O=C(Cc1csc(Nc2nc(=S)[nH]c3ccccc23)n1)NCc1ccc(Cl)cc1 do in these assays?
Mdm2-MdmX inh: 73.6*; T cruzi repl: 13.5; UPR CHOP act: -1.1; CSC inhib: -3.8; Beta cell apopt: 6.0; XBP1 UPR activ: -3.1; Mdm2-MdmX conf: 5.8

How did CC(Oc1ccccc1)C(=O)Nc1nnc(S(=O)(=O)Nc2ccccc2)s1 (stereo not drawn) do in these assays?
Mdm2-MdmX inh: 6.3; T cruzi repl: -9.6; UPR CHOP act: -1.5; CSC inhib: -12.8; Beta cell apopt: -3.6; XBP1 UPR activ: -1.0

Results for Cc1ccc(/C=N/NC(=O)c2nnn(-c3nonc3N)c2CNc2ccccc2)cc1 ?
Mdm2-MdmX inh: 6.1; T cruzi repl: 6.4; UPR CHOP act: 0.7; CSC inhib: -4.8; Beta cell apopt: 0.0; XBP1 UPR activ: -0.6

What do the screens show for `CCOCCCn1c(SCC(=O)Nc2cc(C(C)(C)C)nn2-c2ccccc2)nc2ccccc2c1=O`?
Mdm2-MdmX inh: 53.7*; T cruzi repl: 21.1; UPR CHOP act: -1.3; CSC inhib: 7.1; Beta cell apopt: 4.8; XBP1 UPR activ: -2.5; Mdm2-MdmX conf: 7.5

Results for Nc1nc(Cl)cc(N2CCC(c3cc(-c4ccc(Cl)cc4)n[nH]3)CC2)n1 ?
Mdm2-MdmX inh: 83.9*; T cruzi repl: 58.2*; UPR CHOP act: 11.0; CSC inhib: 70.2; Beta cell apopt: 104.0*; XBP1 UPR activ: 3.8; Mdm2-MdmX conf: -0.9

Results for COc1ccc(C2c3ccc4ccccc4c3Oc3ncn4nc(Cc5ccccc5)nc4c32)cc1OC (stereo not drawn) ?
Mdm2-MdmX inh: 32.6; T cruzi repl: 35.5; UPR CHOP act: -1.0; CSC inhib: 9.7; Beta cell apopt: 2.4; XBP1 UPR activ: -0.5

Results for Cc1cc(C(C)(C)C)cc(C)c1C(=O)O ?
Mdm2-MdmX inh: -5.8; T cruzi repl: 1.5; UPR CHOP act: 0.7; CSC inhib: -8.6; Beta cell apopt: -9.5; XBP1 UPR activ: -2.4

What do the screens show for `Cc1cc(C)nc(/N=C(\N)Nc2ccc(-c3ccccc3)cc2)n1`?
Mdm2-MdmX inh: 51.5*; T cruzi repl: 7.1; UPR CHOP act: 0.3; CSC inhib: 54.8; Beta cell apopt: 39.8; XBP1 UPR activ: 5.3; Mdm2-MdmX conf: 21.7

Results for CCCCCCCCCCCCCCCC[n+]1ccc(/C=N/O)cc1 ?
Mdm2-MdmX inh: 96.5*; UPR CHOP act: 24.4; CSC inhib: 100.2*; Beta cell apopt: 123.0*; XBP1 UPR activ: 7.6; Mdm2-MdmX conf: 100.0*; FLuc counter: 7.5

How did Cc1ccc(S(=O)(=O)Nc2cccc(C(=O)NCc3cccnc3)c2)cc1F do in these assays?
Mdm2-MdmX inh: 50.7*; T cruzi repl: 10.4; UPR CHOP act: -0.6; CSC inhib: 58.9; Beta cell apopt: 19.9; XBP1 UPR activ: -1.7; Mdm2-MdmX conf: 76.2*; FLuc counter: 61.5*

Results for CC(=O)N(C)Cc1ccc(C(=O)CSc2nnc(C3CC3)n2C2CC2)cc1 ?
Mdm2-MdmX inh: -6.4; UPR CHOP act: 0.1; CSC inhib: 0.5; Beta cell apopt: -0.9; XBP1 UPR activ: -1.5

Results for CN1C(=O)C(O)(CC(=O)c2cccc(-n3cccc3)c2)c2ccccc21 (stereo not drawn) ?
Mdm2-MdmX inh: -2.0; T cruzi repl: -5.7; UPR CHOP act: -0.5; CSC inhib: 4.6; Beta cell apopt: -2.6; XBP1 UPR activ: 1.8

How did O=C1CCC(C(=O)N2CCc3ccccc3C2)CN1CCCN1CCOCC1 (stereo not drawn) do in these assays?
Mdm2-MdmX inh: 5.2; T cruzi repl: -7.5; UPR CHOP act: -0.4; CSC inhib: 4.2; Beta cell apopt: 1.1; XBP1 UPR activ: -2.6

What do the screens show for `CC(=O)Nc1cccc(NC(=O)c2cccc(-c3ccc(O)cc3)c2)c1`?
Mdm2-MdmX inh: 28.9; T cruzi repl: -10.2; UPR CHOP act: 2.3; Beta cell apopt: 6.0; XBP1 UPR activ: -5.3

How did CCOC(=O)c1cc(-c2ccc(F)cc2)nc2c1c(=O)[nH]c(=O)n2Cc1ccccc1 do in these assays?
Mdm2-MdmX inh: 28.0; T cruzi repl: -0.8; UPR CHOP act: 2.1; CSC inhib: 3.6; Beta cell apopt: 8.3; XBP1 UPR activ: 4.5

How did CC(C)c1ccc(-c2cc(C(=O)N3CCOCC3)c3cc(Br)ccc3n2)cc1 do in these assays?
Mdm2-MdmX inh: 13.4; T cruzi repl: 26.1; UPR CHOP act: 0.2; CSC inhib: 36.6; Beta cell apopt: 7.4; XBP1 UPR activ: -1.1

How did CC[C@]12c3[nH]c4ccc(Cl)cc4c3CCN1C(=O)[C@@H](CC(=O)NCC13CC4CC(CC(C4)C1)C3)C[C@@H]2C(=O)N1CCN(C(=O)C2CC2)CC1 do in these assays?
Mdm2-MdmX inh: 62.3*; UPR CHOP act: 17.9; XBP1 UPR activ: 21.1; Mdm2-MdmX conf: 52.3*; FLuc counter: 52.6*

What do the screens show for `Oc1ccc(/C=N/N(c2ccccc2)c2ccccc2)c(O)c1O`?
Mdm2-MdmX inh: 3.7; T cruzi repl: -0.1; UPR CHOP act: 4.8; CSC inhib: 27.4; Beta cell apopt: -7.4; XBP1 UPR activ: -6.6

What do the screens show for `c1nc(CCO[C@H]2CCCCO2)cc2cc3c(cc12)OCO3`?
Mdm2-MdmX inh: 55.6*; UPR CHOP act: -6.4; CSC inhib: -2.3; Beta cell apopt: -2.2; XBP1 UPR activ: -9.2; Mdm2-MdmX conf: 34.9

What do the screens show for `Cc1ccc(-n2cc(-c3ccccc3)c3c(N4CCOCC4)ncnc32)cc1`?
T cruzi repl: 1.5

How did Cc1ccc(CNS(=O)(=O)c2ccc(CN3C(=O)c4cccnc4C3=O)cc2)o1 do in these assays?
Mdm2-MdmX inh: 6.0; T cruzi repl: -16.0; UPR CHOP act: -0.8; CSC inhib: -18.1; Beta cell apopt: 4.9; XBP1 UPR activ: -4.6
